KCNQ1 act: potentiates or activates the human KCNQ1 potassium channel; P51787; CHO-K1 KCNQ1, thallium flux FluxOR fluorescence; stronger effect = higher value; B-score at 10 µM; actives 0.35% (n = 310,000); AID 2648;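 active = fluorescence ratio B-score, a plate-corrected score, at least three library SD, with initial intensity B-score within 5 SD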
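assay system = CHO-K1 cells stably expressing KCNQ1 | medium = assay buffer, equal DMSO in all wells | timing = 37 °C overnight plating, 90-min dark dye load, 20-min compound pretreatment | measured by = kinetic FluxOR thallium fluorescence, 10-s 1-Hz baseline, 110-s post-stimulus read | measure = fluorescence change relative to baseline, converted to B score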
KCNK9 inh: human KCNK9 channel inhibition | actives 1.2% (n = 310,000) | B-score at 10 µM | AID 488922 | HEK293 KCNK9, FluxOR thallium flux fluorescence; stronger effect = lower value;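 active = ratio B-score over 3 SD below the library mean, with starting fluorescence within 5 SD of its mean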;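 note: negative B-score means less thallium flux so channel inhibition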
KCNQ1 block: human KCNQ1 channel inhibition | P51787 | actives 1.3% (n = 310,000) | B-score at 10 µM | CHO-K1 KCNQ1, FluxOR thallium flux fluorescence; stronger effect = higher value;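 active = compounds whose thallium flux B-score, printed positive for inhibition, exceeds three library SD while starting fluorescence stays within three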;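 note: channel opened by potassium depolarization with thallium stimulus after 20 min compound exposure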
KCNK3 inh: human KCNK3 channel inhibition, primary screen. O14649. CHO-KCNK3 thallium flux, FluxOR fluorescence; stronger effect = lower value. B-score at 10 µM. actives 0.84% (n = 340,000);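 active = B-score under library mean minus 4 SD, starting fluorescence ratio at most library mean plus 5 SD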;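 note: more negative B-score means stronger inhibition of thallium flux through KCNK3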
hERG protect: shields human hERG channel from block by proarrhythmic agents; actives 0.51% (n = 310,000); activation (rescue from dofetilide block), less the hit threshold, % at 10 µM; CHO-hERG, FluxOR thallium flux, dofetilide IC70 present; Q12809;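 active = activation above the mean of controls blocked by dofetilide plus 5 SD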;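 note: thallium influx through hERG after potassium depolarization seen as dye fluorescence rise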
Kir21 inh: blocks the mouse Kir2.1 inward-rectifier potassium channel | P35561 | HEK293-Kir2.1, FluxOR thallium flux fluorescence; stronger effect = lower value | B-score at 10 µM | actives 0.85% (n = 310,000) | AID 1672;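 active = fluorescence ratio B-score at or below minus 3 SD of library scores, with starting-brightness B-score within 2 SD, cut at about -4.2 in these data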;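 note: channel flux triggered by added potassium and thallium sulfate stimulus; B-score of peak minus minimum fluorescence over baseline after thallium stimulus; more negative B-score means stronger Kir2.1 block with less thallium influx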
Target sequence (P35561 whole entry, looked up): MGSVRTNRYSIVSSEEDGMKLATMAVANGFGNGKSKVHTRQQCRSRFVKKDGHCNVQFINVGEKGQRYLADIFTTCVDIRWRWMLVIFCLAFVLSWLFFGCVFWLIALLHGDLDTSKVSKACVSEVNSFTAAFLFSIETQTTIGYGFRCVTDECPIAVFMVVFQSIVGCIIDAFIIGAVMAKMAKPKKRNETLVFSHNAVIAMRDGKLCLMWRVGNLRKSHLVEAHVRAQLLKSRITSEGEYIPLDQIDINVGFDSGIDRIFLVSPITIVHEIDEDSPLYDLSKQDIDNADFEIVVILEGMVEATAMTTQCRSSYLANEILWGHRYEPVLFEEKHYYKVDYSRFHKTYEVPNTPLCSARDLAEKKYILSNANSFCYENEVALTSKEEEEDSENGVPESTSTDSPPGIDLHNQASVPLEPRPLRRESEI
Each line names hits and unclear results; the compound was inactive in the other large screens; ! = not active in a repeat. Only some compounds are listed: those with a hit (about 3.7% of all), similar ones and a draw of the others.

COc1ccc(C(=O)c2cnc3cc4c(cc3c2C)OCO4)cc1	KCNK9 inh -6.9
COc1ccc(NC(=O)COC(=O)c2cc(=O)c3ccccc3o2)cc1OC	none (no result: KCNQ1 act, KCNK9 inh, KCNQ1 block, hERG protect, Kir21 inh)
CCN(CC(=O)Nc1ccc(OC)cc1)C(=O)CSCc1c(C)noc1C	none (no result: KCNQ1 act, KCNK9 inh, KCNQ1 block, hERG protect, Kir21 inh)
Cc1ccc(-c2nnc(Sc3nc4ccccc4o3)c3ccccc23)cc1	none
CCC(C(=O)NCCC1=CCCCC1)c1ccccc1 (stereo unspecified)	Kir21 inh -5.6
CCCn1c(SCC(=O)c2cc(C)n(-c3ccc4c(c3)OCO4)c2C)n[nH]c1=O	Kir21 inh -6.7
CC(C)CC(C(=O)NC1CCCCC1)N(Cc1cccs1)C(=O)c1snc(C(N)=O)c1N (stereo unspecified)	KCNQ1 block 8
OC(COCc1ccc(Cl)cc1)CN1CCCCC1 (stereo unspecified)	none
CCOc1cc(/C=C(\C#N)C(=O)Nc2cccc(C(=O)O)c2)ccc1OCc1ccccc1Cl	KCNQ1 block 6
COc1cc(Br)c(CN2C(=O)NC3(CCCCCC3)C2=O)cc1OC	none
CC(=O)c1c(N2CCOCC2)[nH]c(-c2ccccc2)nc1=S	none
C(=C\c1nc(N2CCCC2)c2ccccc2n1)/c1ccccc1	KCNK9 inh -7.19
CCOC(=O)C1(C(=O)OCC)CCN(S(=O)(=O)c2ccccc2)CC1	none (no result: KCNQ1 act, KCNK9 inh, KCNQ1 block, hERG protect, Kir21 inh)
CC1(C)c2cc(Cl)ccc2-n2c1cc(O)c(-c1ccccc1)c2=O	none
O=c1cc(-c2ccccc2)cc(-c2ccccc2)n1O	KCNQ1 act 23, hERG protect 18.1
CC(=O)c1c(N2CCN(Cc3ccccc3)CC2)[nH]c(-c2ccccc2)nc1=S	KCNQ1 act 23
CC(=O)COc1c(-c2ccco2)oc2ccccc2c1=O	none
C/C(=N\N=C(N)N)c1ccc(Cl)c(Cl)c1	Kir21 inh -5.3
Cc1ccc(Cn2c(O)c(N=NC(=S)Nc3ccccc3F)c3cc(S(=O)(=O)N4CCOCC4)ccc32)cc1	hERG protect 5.7
Cc1occc1C(=O)NNC(=S)NC(=O)COc1ccc(Cl)cc1Cl	KCNQ1 act 75, hERG protect 62
O=C(Nc1ccc(N2CCN(C(=O)c3ccc(Cl)cc3)CC2)cc1)c1cc2ccccc2o1	none
O=C(Nc1ccc(-n2cnnn2)cc1)c1cc(S(=O)(=O)N2CCCC2)ccc1Cl	none (no result: KCNQ1 act, KCNK9 inh, KCNQ1 block, hERG protect, Kir21 inh)
COc1ccc(NC(=S)NC(NC(=O)c2cccc3ccccc23)C(Cl)(Cl)Cl)c([N+](=O)[O-])c1 (stereo unspecified)	KCNK9 inh -6.9
CCn1c(=O)c(C(=O)Nc2ccsc2C(=O)OC)c(O)c2ccccc21	none (no result: KCNK3 inh)
CCN1CCN(CCCNC(=O)c2ccc(/C=C3/Sc4ccccc4N(Cc4ccccc4F)C3=O)cc2)CC1	KCNK9 inh -6.74, KCNQ1 block 7
CCOc1ccc(-c2cc(C(=O)OC)nc3c2c(=O)n(C)c(=O)n3C)cc1	none
CC(=O)c1ccc(OCC(O)COc2ccc(C(C)=O)cc2)cc1	hERG protect 4.9
Cc1ccc(NC(=O)Nc2cccc([N+](=O)[O-])c2)nc1	none
CCOC(=O)c1cc2c(ccn2C)n1CC(=O)N(C)C	none
O=C(c1ccco1)N1CCN=C1SCc1ccc(F)cc1	KCNQ1 act 39
CC1CCCCC1NC(=O)COC(=O)c1c2c(nc3ccccc13)/C(=C\c1ccco1)CC2 (stereo unspecified)	KCNK3 inh -11 (no result: KCNQ1 act, KCNK9 inh, KCNQ1 block, hERG protect, Kir21 inh)
CC(Oc1ccc(Cl)cc1Cl)C(=O)Nc1ccc2oc(-c3ccncc3)nc2c1 (stereo unspecified)	KCNK3 inh -10.2
COc1ccc(-c2c[n+]3c(n2-c2ccccc2)CCCCC3)cc1	none
CC1CC2(CCCCC2)Nc2c1ccc1ccccc21 (stereo unspecified)	none
O=C(NCc1cccc(Cl)c1)c1cccnc1	none
CCC1(C(=O)O)NC(c2cc(OC)ccc2O)C2C(=O)N(Cc3ccccc3)C(=O)C21 (stereo unspecified)	hERG protect 5.5
O=C(CCS(=O)(=O)c1ccccc1Cl)NCCC1=CCCCC1	none
Cc1nc(N2CCN(C)CC2)c2c(C)c(C(=O)Nc3ccc(C)c(F)c3)sc2n1	Kir21 inh -6
COc1cccc(NS(=O)(=O)c2ccc(-n3cccn3)cc2)c1	none
NC(=S)N=Nc1c(O)n(CCCl)c2ccccc12	none
COc1ccc(CN2CCN(C(=O)Cn3ncn4cccc4c3=O)CC2)c(OC)c1OC	none
O=C(c1ccc(Cl)cc1)C1CCCN(C(=O)c2csnn2)C1 (stereo unspecified)	none
Cc1ccc(S(=O)(=O)N(Cc2ccc(F)cc2)Cc2ccco2)cc1	KCNQ1 block 6
Cc1ccsc1/C=C/C1=Cc2c(sc(NC(=O)CSc3n[nH]c(N)n3)c2C#N)C(C)(C)C1	KCNQ1 block 8
CCC(OC(=O)c1nsc(Cl)c1Cl)C(=O)NC(C)(C)CC (stereo unspecified)	none
CS(=O)(=O)N1CCc2cc(NC(=O)c3ccc(Cl)cc3Cl)ccc21	none
CCn1c(O)c(N=NC2=NC(=O)CS2)c2ccccc21	hERG protect 9.1
Cc1cccc(NC(=O)c2ccc(C(=O)c3ccccc3)cc2)n1	none
S=c1[nH]c(-c2ccccc2)cs1	KCNQ1 act 44, hERG protect 61
CC(C)(CSc1ccccn1)NS(=O)(=O)c1ccc(Cl)cc1	Kir21 inh -5.1
O=c1c(C=NCCN2CCNCC2)c(-c2ccccc2)[nH]n1-c1ccc([N+](=O)[O-])cc1	Kir21 inh -5.4 (no result: KCNK3 inh)
O=C(COc1ccc(Cl)cc1Cl)NC(=S)N1CCCc2ccccc21	hERG protect 13
CCCCNc1c(-c2ccc(-c3ccc(OC)cc3)c(OC)c2)nc2ccccn12	none (no result: KCNQ1 act, KCNK9 inh, KCNQ1 block, hERG protect, Kir21 inh)
COc1ccc(NC(=O)c2cn(-c3ccccc3)nc2-c2cc3ccccc3o2)cc1	KCNQ1 block 7
c1cncc(-c2nn[nH]n2)c1	hERG protect 7.5
CN(Cc1ccc(F)cc1)C(=O)c1sccc1-c1ccccc1	Kir21 inh -7.83
COc1ccc(-n2c(C)cc(=O)[nH]c2=O)cc1	none
CC1CC(C)CN(C(=O)COC(=O)/C=C/c2cccc([N+](=O)[O-])c2)C1 (stereo unspecified)	none (no result: KCNQ1 act, KCNK9 inh, KCNQ1 block, hERG protect, Kir21 inh)
Cc1onc(-c2ccccc2Cl)c1C(=O)Nc1nnc(-c2ccc(Br)cc2)s1	KCNQ1 block 8
Cc1ccc(N2CC(C(=O)Nc3ncc([N+](=O)[O-])s3)CC2=O)cc1 (stereo unspecified)	KCNQ1 block 6
CC(C)=CCC/C(C)=C/CC(C)(C)CNCCN1CCNCC1	Kir21 inh -8.25 (no result: KCNK3 inh)
Brc1ccccc1OCCCCn1cnc2ccccc21	KCNQ1 block 8
CS(=O)(=O)c1nc(-c2cccs2)cc(C(F)(F)F)n1	Kir21 inh -6 (no result: KCNK3 inh)
COCc1ccc(C(=O)N2CCCC(C(=O)c3cccc(C(F)(F)F)c3)C2)o1 (stereo unspecified)	none
